Assay results: ChEMBL document CHEMBL1149430, “Optimization of diarylamines as non-nucleoside inhibitors of HIV-1 reverse transcriptase” (Bioorg Med Chem Lett, 2006); call rule not given here

Assays:
[1] = tested on: Human immunodeficiency virus 1; test: Antiviral activity against HIV1 3B in MT2 cells by MTT assay; format: functional, organism-based
In short: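 HIV-1 IIIB infection of MT-2 human T cells, with MTT colorimetric read-out of cell protection.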

MT2 = test: Cytotoxicity against human MT2 cells by MTT assay; format: functional
[2] = Human immunodeficiency virus 1, 3B, MT2, read-out: EC50

SMILES | EC50 ([1]; mt2) | CC50 (MT2) | EC50 [1, 2]
Clc1ccc(Nc2nccs2)cc1OCC1CCCCC1 | Not Active | 15 µM | 
CC(C)=CCOc1cc(Nc2nc(N)cc(Cl)n2)ccc1Cl | Not Active | 0.014 µM | 
CC(C)=CCOc1cc(Nc2nccc(CO)n2)ccc1Cl | Not Active | 0.22 µM | 
Clc1ccc(Nc2nccs2)cc1OCc1ccoc1 |  | 26 µM | 7 µM
N#Cc1ccc(Nc2nccs2)cc1OCC1=CCCC1 | Not Active | 1.7 µM | 
N#Cc1ccc(Nc2nccs2)cc1OCc1cccs1 | Not Active | 4.1 µM | 
CC(C)=CCOc1cc(Nc2nc(C)cc(N)n2)ccc1Cl | Not Active | < 0.004 µM | 
CSc1ccnc(Nc2ccc(Cl)c(OCC=C(C)C)c2)n1 |  | 2.8 µM | 
Clc1ccc(Nc2nccs2)cc1OCc1nccs1 | Not Active | 20 µM | 
Clc1ccc(Nc2nccs2)cc1OCc1ccccc1 |  | 17 µM | 6 µM
COc1cc(N)nc(Nc2ccc(Cl)c(OCC=C(C)C)c2)n1 |  | 19 µM | 
COc1ccc(Nc2nc(CO)cs2)cc1OCC=C(C)C |  | 80 µM | 9 µM
COc1cc(OC)nc(Nc2ccc(Cl)c(OCC=C(C)C)c2)n1 |  | 28 µM | 
N#Cc1ccc(Nc2nccs2)cc1OCc1ccco1 |  | 18 µM | 1.2 µM
Clc1ccc(Nc2nccs2)cc1OCc1ccco1 |  | 18 µM | 4 µM
CC(C)=CCOc1cc(Nc2nccs2)ccc1C#N |  | 0.75 µM | 
COCc1ccnc(Nc2ccc(Cl)c(OCC=C(C)C)c2)n1 | Not Active | > 25 µM | 
COc1ccnc(Nc2ccc(C)c(OCC=C(C)C)c2)n1 |  | 41 µM | 0.32 µM
Clc1ccc(Nc2nccs2)cc1OCC1=CCCC1 |  | 15 µM | 5 µM
Clc1ccc(Nc2nccs2)cc1OCc1ccsc1 |  | 38 µM | 5.5 µM
CC/C(C)=C\COc1cc(Nc2nccs2)ccc1Cl |  | 18 µM | 1 µM
CC(C)=CCOc1cc(Nc2nccs2)ccc1C(=O)O | Not Active | 17 µM | 
N#Cc1ccc(Nc2nccs2)cc1OCc1ccsc1 | Not Active | 1.1 µM | 
N#Cc1ccc(Nc2nccs2)cc1OCc1ccoc1 | Not Active | 4 µM | 
CC(C)=CCOc1cc(Nc2ncccn2)ccc1Cl |  | 2.5 µM | 
N#Cc1ccc(Nc2nccs2)cc1OCc1nccs1 |  | 20 µM | 4.5 µM
Clc1ccc(Nc2nccs2)cc1OCc1cccs1 |  | 38 µM | 10 µM
CC(C)=CCOc1cc(Nc2ncc(Br)c(N)n2)ccc1Cl |  | 12 µM | 0.7 µM
CC1=C(COc2cc(Nc3nccs3)ccc2Cl)CCC1 | Not Active | 11 µM | 
